In data set [1] the test system is SH-SY5Y. As to the kind of experiment: Induction of autophagy in human SH-SY5Y cells assessed as phosphorylated mTOR level at 10 uM measured after 6 hrs by Western blot analysis (reference value: 100%). Type of data set: functional. The essentials: (§1)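 SH-SY5Y cells were treated with 10 µM for 6 h and lysed in ice-cold hypotonic Tris buffer (pH 7.4) with 1% Triton X-100 and inhibitors. The cytosolic fraction was taken at 3000 rpm; membrane fraction came via nuclear extraction buffer. 20 µg protein was run on 10% SDS-PAGE with chemiluminescent detection. Read-outs were LC3II/LC3I ratio or % of untreated (p-mTOR, p62); three experiments in triplicate, blots run in duplicate.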
(In western blotting, separated proteins are transferred to a membrane and probed.)

In data set [2] the test system is SH-SY5Y. The experiment in a line: Induction of autophagy in human SH-SY5Y cells assessed as increase in cytoplasmic p62 levels at 10 uM measured after 6 hrs by Western blot analysis. Type of data set: functional, cell-based. The procedure, abridged:
as §1

The subject of data set [3] is SH-SY5Y. The experiment in a line: Induction of apoptosis in human SH-SY5Y cells assessed as decrease in viable cells at 10 uM measured after 6 hrs by Annexin V-FITC/propidium iodide staining based flow cytometry. Type of data set: cell-based. The essentials: (§2)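 SH-SY5Y cells (1×10^6 per well) were treated with 10 µM for 6 h, washed in PBS, and stained with annexin V-FITC/propidium iodide in binding buffer for 15 min. Imaging flow cytometry counted 10000 events. Viable, apoptotic and necrotic populations are given as % of untreated cells, mean ± SEM of three independent experiments in triplicate.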
(Flow cytometry measures light scatter and fluorescence of single cells or particles in a stream.)

Data set [4] concerns SH-SY5Y. As to the kind of experiment: Cytotoxicity against human SH-SY5Y cells assessed as reduction in cell viability measured after 6 hrs by MTT assay. It is filed as cell-based. To be noted: for IC50: Homo sapiens, SH-SY5Y, 6 h; for Cytotoxicity call (toxic / non-toxic): sh-sy5y. The procedure, abridged:
(§3)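 SH-SY5Y cells (ATCC CRL2266) in DMEM/F-12 with 10% FBS, 1% glutamax and penicillin/streptomycin, 37 °C, 5% CO2. Compounds were added to the medium (0.01, 0.05, 0.1 and 1 µM listed) for 24 or 6 h. Cells were then given 500 µg/mL MTT for 1 h and solubilized in 5% SDS, with A595 read. Saponin death-control absorbance was subtracted. IC50 reported with 95% CI and R².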
On the technique in general: Tetrazolium assays rely on reduction of a dye to a coloured formazan, in cell work by metabolically active cells.

Data set [5] concerns SH-SY5Y. As to the kind of experiment: Induction of autophagy in human SH-SY5Y cells assessed as increase in LC3-2/LC3-1 ratio at 10 uM measured after 6 hrs by Western blot analysis. Type of data set: functional, cell-based. The essentials:
as §1

The test system of data set [6] is SH-SY5Y. As to the kind of experiment: Induction of apoptosis in human SH-SY5Y cells assessed as increase in necrotic cells at 10 uM measured after 6 hrs by Annexin V-FITC/propidium iodide staining based flow cytometry. Type of data set: cell-based. The procedure, abridged:
as §2

Data set [7] concerns SH-SY5Y. The experiment in a line: Induction of apoptosis in human SH-SY5Y cells assessed as increase in apoptotic cells at 10 uM measured after 6 hrs by Annexin V-FITC/propidium iodide staining based flow cytometry. Type of data set: cell-based. The essentials: as §2
Data set [8] relates to SH-SY5Y. As to the kind of experiment: Effect on mitochondrial membrane potential in human SH-SY5Y cells up to 10 uM measured after 6 hrs by TMRM assay.
In data set [9] the test system is SH-SY5Y. The experiment in a line: Induction of autophagy in human SH-SY5Y cells assessed as decrease in cytoplasmic p62 levels at 10 uM measured after 6 hrs by Western blot analysis. It is filed as functional. As to conditions: in the assay text read “membrane” for “cytoplasmic”. Details: scale not given: the % may be the effect or the level left. The procedure, abridged:
as §1

Data set [10] deals with SH-SY5Y. The experiment in a line: Cytotoxicity against human SH-SY5Y cells assessed as reduction in cell viability measured after 24 hrs by LDH release assay. It is filed as cell-based. The essentials:
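SH-SY5Y cells in DMEM/F-12 with 10% FBS at 37 °C, 5% CO2, exposed to compounds in the medium for 24 h. LDH release was measured with a commercial LDH-cytotoxicity kit per its protocol as the viability indicator. IC50 reported with 95% CI and R².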

Data set [11] deals with SH-SY5Y. The experiment in a line: Cytotoxicity against human SH-SY5Y cells assessed as reduction in cell viability measured after 24 hrs by MTT assay. It is filed as cell-based. The essentials:
as §3

The test system of data set [12] is SH-SY5Y. As to the kind of experiment: Effect on cell viability in human SH-SY5Y cells up to 10 uM after 1 hr by MTT assay. Type of data set: cell-based.
Data set [13] deals with SH-SY5Y. As to the kind of experiment: Inhibition of reactive oxygen species production in human SH-SY5Y cells up to 10 uM measured after 6 hrs by DCFH-DA dye based fluorescence assay relative to control. It is filed as cell-based. On the set-up: scale not given: the % may be the effect or the level left. The procedure, abridged:
(§4)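 SH-SY5Y cells were exposed to compounds (6 h; 1 h also run), washed in saline, and loaded with 20 µM DCF-DA for 30 min at 37 °C. They were then held 30 min at room temperature for de-esterification. DCF fluorescence was read at 475 nm excitation and 525 nm emission, expressed as % of diluent-treated controls, with four independent experiments in triplicate.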

Data set [14] relates to SH-SY5Y. As to the kind of experiment: Induction of autophagy in human SH-SY5Y cells assessed as LC3-2/LC3-1 ratio at 10 uM measured after 6 hrs by Western blot analysis (reference value: 2.6 +/- 0.3). It is filed as functional.
Data set [15] relates to SH-SY5Y. The experiment in a line: Inhibition of reactive oxygen species production in human SH-SY5Y cells up to 10 uM measured after 1 hr by DCFH-DA dye based fluorescence assay. Type of data set: cell-based. The procedure, abridged:
as §4

Data set [16] relates to SH-SY5Y. The experiment in a line: Cytotoxicity against human SH-SY5Y cells assessed as decrease in cell viability at 10 uM measured after 6 to 24 hrs by MTT assay relative to control. Type of data set: cell-based.
The subject of data set [17] is SH-SY5Y. The experiment in a line: Effect on cell viability in human SH-SY5Y cells up to 10 uM after 6 hrs by MTT assay. It is filed as cell-based.
[18] abbreviates: Homo sapiens, SH-SY5Y, 24 h, read-out: IC50.

The source made the active and inactive calls. The rule behind the calls is not given here. Numbered stars: 1 amine (or outer) side, 2 acyl side, 3 side chain; on linkers, the order of the positions; unused ones are H or OH. Square brackets hold non-standard residues; d marks the D form. Peptide text beside a SMILES is read from it. dβ3hAhp = CCCCC[C@H](CC(=O)[*:2])N[*:1]; d(aIle) = CC[C@H](C)[C@@H](N)C(=O)O; Hyp = O=C(O)[C@@H]1C[C@@H](O)CN1; X1 = C/C=C(/N[*:1])C(=O)[*:2]; hSer = N[C@@H](CCO)C(=O)O

For `C/C=C1/NC(=O)[C@H](CCO)NC(=O)C[C@@H](CCCCC)NC(=O)CNC(=O)[C@H](CC(C)C)NC(=O)[C@@H]([C@@H](C)CC)NC(=O)[C@H](C(C)C)NC(=O)[C@@H](CC(C)C)NC(=O)[C@@H](Cc2ccccc2)NC(=O)[C@H](CCO)NC(=O)[C@@H]2C[C@@H](O)CN2C1=O`, the Activity was 73.1% with SH-SY5Y [1]; “Toxic” in the data set on SH-SY5Y [3]; “Non-Toxic” in the data set with SH-SY5Y [6]; “Non-Toxic” with SH-SY5Y [7]; “Toxic” in the data set with SH-SY5Y [8]; 15.8% with SH-SY5Y [9]. For the same molecule, the result in the data set with SH-SY5Y [2] and in the data set on SH-SY5Y [5] was Active. In addition, the IC50 (usually the concentration needed to halve the response being measured) in the data set on SH-SY5Y [4] was found to be 1.3 µM; in the data set on SH-SY5Y [10] (setting [18]), 3.6 µM; in the data set on SH-SY5Y [11] (setting [18]) it was 0.6 µM.
As for `C/C=C1/NC(=O)[C@H](CCO)NC(=O)C[C@@H](CCCCC)NC(=O)CNC(=O)[C@H](CC(C)C)NC(=O)[C@@H](C(C)C)NC(=O)[C@H]([C@@H](C)CC)NC(=O)[C@@H](CC(C)C)NC(=O)[C@@H](Cc2ccccc2)NC(=O)[C@H](CCO)NC(=O)[C@@H]2C[C@@H](O)CN2C1=O`, the Activity entry with SH-SY5Y [12] was “Non-Toxic”; in the data set on SH-SY5Y [13] it was “Toxic”; in the data set on SH-SY5Y [1], 70.7%; in the data set on SH-SY5Y [3] it was “Toxic”; in the data set on SH-SY5Y [15], “Toxic”; in the data set with SH-SY5Y [6], “Non-Toxic”. The Activity entry is reported as “Non-Toxic” with SH-SY5Y [7] and “Toxic” in the data set with SH-SY5Y [8]. For the same molecule, the result in the data set on SH-SY5Y [2] and in the data set with SH-SY5Y [9] was Active. The Ratio in the data set with SH-SY5Y [14] is 6.4. Also, the IC50 in the data set on SH-SY5Y [4] turned out to be 3.7 µM; in the data set on SH-SY5Y [10] (setting [18]), 12.4 µM; in the data set with SH-SY5Y [11] (setting [18]), 5.6 µM.
For `C/C=C1/NC(=O)[C@H](CCO)NC(=O)C[C@@H](CCCCC)NC(=O)CNC(=O)[C@H](CC(C)C)NC(=O)[C@@H]([C@@H](C)CC)NC(=O)[C@H]([C@@H](C)CC)NC(=O)[C@@H](CC(C)C)NC(=O)[C@@H](Cc2ccccc2)NC(=O)[C@H](CCO)NC(=O)[C@@H]2C[C@@H](O)CN2C1=O` [LAXAPHYCIN A] (cyclo(G[dβ3hAhp][hSer][X1][Hyp][hSer][dF][dL]I[d(aIle)]L)), the “Cytotoxicity call (toxic / non-toxic)” value with SH-SY5Y [4] is given as “Non-Toxic”. Also, the half-maximal inhibitory concentration (IC50) result in the data set on SH-SY5Y [10] (sh-sy5y) and in the data set with SH-SY5Y [11] (sh-sy5y) was “Non-Toxic” each time.
`C/C=C(/NC(=O)[C@H](CCO)NC(=O)C[C@H](N)CCCCC)C(=O)N1C[C@H](O)C[C@H]1C(=O)N[C@@H](CCO)C(=O)N[C@H](Cc1ccccc1)C(=O)N[C@H](CC(C)C)C(=O)N[C@H](C(=O)N[C@@H](C(=O)N[C@@H](CC(C)C)C(=O)O)[C@@H](C)CC)[C@@H](C)CC`: the Activity result in the data set with SH-SY5Y [12] is listed as “Non-Toxic”; in the data set with SH-SY5Y [13], 40%; with SH-SY5Y [1], 70.3%; in the data set on SH-SY5Y [16] it was 50%; with SH-SY5Y [15] it was “Toxic”; with SH-SY5Y [8] it was “Toxic”. The Activity result in the data set on SH-SY5Y [17] is given as “Non-Toxic”. The outcome with SH-SY5Y [2] and in the data set with SH-SY5Y [9] was Active. Moreover, the Ratio in the data set with SH-SY5Y [14] came to 6.7. Further, the “Cytotoxicity call (toxic / non-toxic)” value in the data set with SH-SY5Y [4] is given as “Toxic”. In addition, the half-maximal inhibitory concentration (IC50) result in the data set with SH-SY5Y [10] (sh-sy5y) was “Non-Toxic”; with SH-SY5Y [11] (sh-sy5y), “Toxic”.
Consider `C/C=C(/NC(=O)[C@H](CCO)NC(=O)C[C@H](N)CCCCC)C(=O)N1C[C@H](O)C[C@H]1C(=O)N[C@@H](CCO)C(=O)N[C@H](Cc1ccccc1)C(=O)N[C@H](CC(C)C)C(=O)N[C@H](C(=O)N[C@@H](C(=O)O)[C@@H](C)CC)[C@@H](C)CC`, for which the “Cytotoxicity call (toxic / non-toxic)” value in the data set on SH-SY5Y [4] was “Non-Toxic”. Also, the IC50 entry in the data set on SH-SY5Y [10] (sh-sy5y) and with SH-SY5Y [11] (sh-sy5y) was “Non-Toxic” in each case.

The record behind these values is ChEMBL document CHEMBL4392843, “Structure and biological evaluation of new cyclic and acyclic laxaphycin-A type peptides” (Bioorg Med Chem, 2019).
